# bCat KO growth – primary screen for growth suppressors in beta-catenin knockout HCT116 cells (colon tumor, human); HCT116 beta-catenin knockout viability, CellTiter-Glo, 60 h; active compounds read low; viability, % at 10 µM; 140,000 tested, 1.5% active; AID 818, 2007;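 active = viability at or under a set limit, the compound median less 4 SD, cut at about 6% in these data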;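 also: 0% = Hyamine 1622 control at 20 µM and 100% = untreated cell control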
# HUVEC inhibit – inhibitors of HUVEC proliferation, primary screen, cell-based, 384-well; CellTiter-Glo luminescence, 72 h; active compounds read low; viability, % at 10 µM (by protocol); 86,000 tested, 1.1% active; AID 648, 2007;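 active = viability at or below 30%; inactive = viability above 30%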;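 also: 100% = median luminescence of DMSO-only cell control wells on each plate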
# H69AR growth 86K – proliferation blockers of H69AR lung cancer cells, primary screen, cell-based, human, 86K library | H69AR lung tumor viability, ATP luminescence, 72 h; active compounds read low | 85,000 tested, 6% active | viability, % at 10 µM;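 active = viability at or below 40%; inactive = viability above 40%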;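 also: multidrug resistant small cell line overexpressing MRP-1 efflux transporter; 100% = mean luminescence of untreated control wells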
# PTEN del growth – growth suppression of PTEN-null HCT116, primary screen, cell-based, CellTiter-Glo; HCT116 PTEN-null viability, 60 h; active compounds read low; viability, % at 10 µM; 140,000 tested, 1.2% active;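 active = viability at or below a set limit, 4 SD under the median of all tested compounds, cut at about 3.7% in these data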;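 also: PTEN knockout HCT116 line with beta catenin targeted HCT116 as companion control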
# Lung fibro prol – antiproliferative effect on LL 47 fibroblasts – human, LL 47 cells, CellTiter-Glo luminescence, primary screen | LL 47 human lung fibroblast viability, ATP luminescence; active compounds read low | viability, % at 10 µM | 85,000 tested, 1.1% active | AID 719, 2007;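 active = viability at or below 50% in the single dose screen; inactive = viability above 50%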;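 also: compound exposure lasted 72 h before the ATP readout; 100% = median luminescence of untreated cell-only wells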
#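 Benchmarks: Cell-only wells, no compound | Test system: LL 47 human lung fibroblasts, passage 12 or lower | Input: 1,150 cells/well | Measured by: CellTiter-Glo luminescence measuring cellular ATP | Medium: IMEM, 15% FBS supplement | Schedule: Overnight attachment after seeding, then 72 h compound exposure at 37 °C | Doses: Compound addition at 0.1% DMSO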
# Active calls of the source: *; nt = no result given. Shown is part of a subset that was picked to be rich in hits.
SMILES,bCat KO growth,HUVEC inhibit,H69AR growth 86K,PTEN del growth,Lung fibro prol
Cc1cccc(NC(=O)c2ccc([N+](=O)[O-])o2)n1,3.3*,nt,nt,2.5*,nt
CCN(CC)c1ccc(NC2=C(Cl)C(=O)c3ccccc3C2=O)cc1,0.8*,nt,nt,0.5*,nt
O=C(NNc1ccccc1Br)C(O)(c1cccc(C(F)(F)F)c1)c1cccc(C(F)(F)F)c1,1.9*,nt,nt,2.1*,nt
O=c1c(F)cn(C2CCCO2)c(=O)n1Cc1c(Cl)cccc1Cl (stereo not drawn),84,88,28*,89,91
COc1cc(/C=N/OCC(=O)Nc2cc(C)cc(C)c2)ccc1OCc1ccc(Cl)cc1,88,nt,nt,81,nt
C[C@@H](NC(=O)c1coc(=O)c(Br)c1)c1ccccc1,86,83,3.7*,81,54
Cc1ccc(C(=O)NCCc2nnc(SCC(=O)Nc3nc(-c4ccccc4)cs3)n2C)cc1,1.0*,75,43,0.8*,58
O=C(Nc1ccc(-c2noc(CCc3ccccc3)n2)cc1)c1cccnc1,78,68,5.5*,85,87
COc1cccc(-c2nn(-c3ccccc3)cc2C(=O)Nc2nccs2)c1,74,81,36*,76,90
O=S(NCc1ccccc1)C12CC3CC(CC(C3)C1)C2 (stereo not drawn),107,102,97,94,95
Fc1ccc(Nc2nc(N3CCOCC3)c3ccccc3n2)cc1,nt,65,35*,nt,91
Cn1c(=O)c2c(nc(Oc3ccc4c(c3)OCO4)n2Cc2ccc(Br)cc2)n(C)c1=O,nt,22*,18*,nt,30*
O=C(O)CCc1ccc(-c2cccs2)n1CC1CCCO1 (stereo not drawn),95,98,104,91,100
O=C1/C(=N/n2cnnc2)c2ccccc2N1Cc1ccccc1,13,70,17*,22,92
C#CCn1c(=NC(=O)c2cccs2)sc2cccc(OCC)c21,92,79,23*,92,95
COC(=O)Cn1c(=NC(=O)c2ccc(Cl)s2)sc2cc(F)ccc21,61,nt,nt,58,nt
Cc1ccc(NC(=O)COc2ccc(/C=N/NC(=O)CSCc3ccccc3)cc2)cc1,83,nt,nt,95,nt
Cn1nc(C(=O)Nc2cccnc2)c2ccccc2c1=O,92,100,88,92,100
CC(Oc1ccc(Cl)cc1Cl)c1nc(-c2ccc(NC(=O)c3ccncc3)cc2)no1 (stereo not drawn),12,50,25*,15,82
COC(=O)c1[nH]c2cc(C)ccc2c1NC(=O)CN1CCCc2ccccc21,5.5*,nt,nt,4,nt
COc1ccc(CCn2c(N3CCOCC3)nc3c2c(=O)[nH]c(=O)n3C)cc1,96,89,25*,91,92
CCOC(=O)N1CCN(C(=O)c2ccc3c(=O)n(CCc4ccccc4)c(=S)[nH]c3c2)CC1,20,44,10*,26,76
Cc1ccc(C)c(CSc2nnc([C@@H](N)C(C)C)o2)c1,109,95,90,106,105
COCC(C)n1c(C)cc(C(=O)COc2ccc(S(=O)(=O)N3CCOCC3)cc2Cl)c1C (stereo not drawn),86,91,78,71,95
O=C(NCc1cccnc1)c1cc(Sc2cccc(Cl)c2)nc2ccccc12,75,nt,nt,59,nt
SMILES,bCat KO growth,HUVEC inhibit,H69AR growth 86K,PTEN del growth,Lung fibro prol
Cc1cc(NC(=O)CN2CCC(n3nnc4cc(C(F)(F)F)ccc43)CC2)no1,64,92,78,72,99
N#CC1=C(SCC(=O)NC2CC2)NC(=O)C(C#N)C12CCCCC2 (stereo not drawn),95,84,100,101,95
CCOc1cc(/C=C(\C#N)C(=O)NCC2CCCO2)ccc1O (stereo not drawn),88,nt,nt,101,nt
Cc1nnc(NC(=O)c2ccc(S(=O)(=O)N(C)Cc3ccccc3)cc2)o1,38,85,24*,34,97
CNC(=O)C1(C)C=CCN1C(=O)c1ccccc1 (stereo not drawn),96,nt,nt,100,nt
CN(C)CC(C(=O)c1ccccc1)c1ccccc1 (stereo not drawn),1.4*,41,0.1*,1.0*,17*
CC1=CC(C)(C)N2C(=O)C3(C(C#N)=C(N)OC4=C3C(=O)CCC4)c3c(C)c(C)cc1c32 (stereo not drawn),87,nt,nt,85,nt
Nc1c2c(nc3ccc(Br)cc13)N(Cc1ccccc1)CC2,86,nt,nt,86,nt
Cc1ccc(C(O)(C(=O)NN(C(=O)c2ccccc2)c2ccccc2)c2ccc(C)cc2)cc1,69,nt,nt,53,nt
CCCCCn1c(N2CCN(c3cccc(Cl)c3)CC2)nc2c1c(=O)[nH]c(=O)n2C,65,85,59,56,99
CCCNC(=O)COC(=O)c1[nH]c(C)c(C(=O)OCC)c1C,77,101,95,93,100
CCCCCCCCCCn1c2c(c(=N)c3c1CCC3)CCC2,1.6*,4.3*,1.8*,0.9*,8.6*
Cc1cc(C)c(S(=O)(=O)Nc2cccc3nsnc23)c(C)c1,76,92,2.5*,68,98
Cn1c(C(C#N)C(=O)c2ccco2)nc2ccccc21 (stereo not drawn),74,89,33*,73,80
O=C(NC1CCCCC1)N(CCO)Cc1cc2cc3c(cc2[nH]c1=O)OCCO3,100,78,90,91,86
COC(=O)c1ccc(S(=O)(=O)N(Cc2cc3cc4c(cc3[nH]c2=O)OCO4)C2CCCCC2)cc1,nt,94,39*,nt,107
Cc1ccc(Cn2ccc(NC(=O)c3cc(-c4cccc(Cl)c4)on3)n2)cc1,89,62,73,87,91
C=CCn1c(=O)[nH]c2cc(C(=O)N3CCN(c4ccc(C(C)=O)cc4)CC3)ccc2c1=O,77,86,82,84,93
CC1CC(C)CN(C(=O)Cn2c(-c3nonc3N)nc3ccccc32)C1 (stereo not drawn),86,96,60,85,108
COc1ccc(C(=O)Nc2cc3c(cc2C#N)OCO3)cc1S(=O)(=O)NCc1ccco1,99,94,106,98,96
Clc1ccc(OCc2nnc3n2N=C(c2ccc4c(c2)OCCO4)CS3)c(Cl)c1,27,77,38*,27,87
CCOC(=O)c1[nH]c2ccc(F)cc2c1NC(=O)CN1CCN(C/C=C/c2ccccc2)CC1,56,2.6*,3.6*,48,14*
CCOC(=O)c1c(C)[nH]c(C)c1C(=O)COC(=O)/C=C/c1ccc(OC(F)F)cc1,66,nt,nt,56,nt
O=S(=O)(NCc1ccccc1)c1ccc(S(=O)(=O)N2CCCCC2)cc1,72,91,82,80,98
COc1ccc(Cn2c(-c3ccc(C)cc3)c[n+]3ccccc23)cc1,13,nt,nt,16,nt

# Assay outcomes as filed in PubChem BioAssay.
